The record followed here is ChEMBL document CHEMBL3352170, “Sulfonamides as multifunctional agents for Alzheimer's disease” (Bioorg Med Chem Lett, 2015).

Series [1] addresses Amyloid-beta precursor protein (Homo sapiens) (UniProt P05067). Briefly: Stimulation of Amyloid beta (1 to 40) (unknown origin) fibril formation at Abeta:compound ratio of 1:10 after 4 days by Thioflavin-T fluorescence assay. The gist of the method:
(§1)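 Aβ fibrillogenesis was measured by quantitative Thioflavin-T fluorescence with Aβ at 100 µM and Aβ:inhibitor at 1:10, or 1:1 for one compound. Signal was normalized to the fluorescence of the inhibitor-free control.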

Series [2] shares this target. The series can be described thus: Inhibition of Amyloid beta (1 to 42) (unknown origin) oligomer assembly at Abeta:compound ratio of 0.0002 after 30 mins by single-site ELISA assay. Summed up:
(§2)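 Oligomer formation was read in a single-site streptavidin-based assay using biotinyl-Aβ(1–42) at 0.01 µM. Aβ/inhibitor ratio was 0.0002, with 30 min incubation.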
Background: An ELISA detects its analyte on a solid surface through an enzyme-linked reagent.

Series [3] shares this target. The series can be described thus: Inhibition of Amyloid beta (1 to 40) (unknown origin) fibril formation at Abeta:compound ratio of 1:10 after 4 days by Thioflavin-T fluorescence assay. Summed up: as §1
Series [4] has the same target. Briefly: Inhibition of Amyloid beta (1 to 40) (unknown origin) fibril formation at Abeta:compound ratio of 1:10 after 4 days by atomic force microscopy. The gist of the method:
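Aβ(1–40) was incubated for 4 days with or without inhibitor, at 100 µM Aβ and Aβ:inhibitor 1:10. Fibril morphology was imaged by atomic force microscopy against a solvent-treated control.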

The target is the same in series [5]. Briefly: Stimulation of Amyloid beta (1 to 42) (unknown origin) oligomer assembly at Abeta:compound ratio of 0.0002 after 30 mins by single-site ELISA assay. Summed up:
as §2

For series [6], the target named is T1, Cholinesterase (Homo sapiens, UniProt P06276). The series can be described thus: Inhibition of BuChE (unknown origin) assessed as reduction in S-butyrylthiocholine chloride hydrolysis at 10 uM after 15 mins by Ellman method. Summed up:
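Single-concentration screen of the commercial and synthetic sulfonamides. Read-out is percent inhibition of BuChE activity. Galanthamine serves as the reference standard.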
In general terms: DTNB colorimetry detects thiols as they appear.

Series [7] has as its target T1, Cholinesterase. Briefly: Inhibition of BuChE (unknown origin) assessed as reduction in S-butyrylthiocholine chloride hydrolysis after 15 mins by Ellman method.
Series [8] can be described thus: Antioxidant activity assessed as DPPH radical scavenging activity at 10 uM after 30 mins. Particulars: 0.5 h. Format: physicochemical. For orientation: Loss of DPPH colour is used to gauge radical scavenging.
The target of series [9] is Acetylcholinesterase (Homo sapiens, UniProt P22303). Briefly: Inhibition of AChE (unknown origin) assessed as reduction in acetylthiocholine iodide hydrolysis after 15 mins by Ellman method.
Series [10] deals with Amyloid-beta precursor protein (Homo sapiens) (UniProt P05067). Briefly: Inhibition of Amyloid beta (1 to 40) (unknown origin) fibril formation at Abeta:compound ratio of 1:1 after 4 days by Thioflavin-T fluorescence assay. The following applies: concentration not given here. The gist of the method:
as §1

Molecules are shown by their SMILES. The source made the active and inactive calls. The calls are words filed in the database; no cut-off is given here.

T1 sequence (P06276 whole entry): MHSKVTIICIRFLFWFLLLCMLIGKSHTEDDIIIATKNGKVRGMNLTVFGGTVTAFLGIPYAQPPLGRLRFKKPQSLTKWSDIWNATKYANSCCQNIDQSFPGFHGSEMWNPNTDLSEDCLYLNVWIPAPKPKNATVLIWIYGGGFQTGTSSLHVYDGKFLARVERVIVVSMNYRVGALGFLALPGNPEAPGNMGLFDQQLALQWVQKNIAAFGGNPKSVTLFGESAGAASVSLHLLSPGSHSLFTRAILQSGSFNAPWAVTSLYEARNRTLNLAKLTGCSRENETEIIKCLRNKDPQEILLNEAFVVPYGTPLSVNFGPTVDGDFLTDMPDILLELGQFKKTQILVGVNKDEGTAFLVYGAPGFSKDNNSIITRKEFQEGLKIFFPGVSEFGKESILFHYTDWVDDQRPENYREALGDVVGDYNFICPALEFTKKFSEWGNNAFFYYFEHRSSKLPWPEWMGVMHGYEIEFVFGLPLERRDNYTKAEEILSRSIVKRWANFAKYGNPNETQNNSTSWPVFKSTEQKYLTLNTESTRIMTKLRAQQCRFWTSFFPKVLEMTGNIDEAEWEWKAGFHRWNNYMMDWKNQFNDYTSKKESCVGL
Sequence of Amyloid-beta precursor protein (Homo sapiens) (P05067 whole entry): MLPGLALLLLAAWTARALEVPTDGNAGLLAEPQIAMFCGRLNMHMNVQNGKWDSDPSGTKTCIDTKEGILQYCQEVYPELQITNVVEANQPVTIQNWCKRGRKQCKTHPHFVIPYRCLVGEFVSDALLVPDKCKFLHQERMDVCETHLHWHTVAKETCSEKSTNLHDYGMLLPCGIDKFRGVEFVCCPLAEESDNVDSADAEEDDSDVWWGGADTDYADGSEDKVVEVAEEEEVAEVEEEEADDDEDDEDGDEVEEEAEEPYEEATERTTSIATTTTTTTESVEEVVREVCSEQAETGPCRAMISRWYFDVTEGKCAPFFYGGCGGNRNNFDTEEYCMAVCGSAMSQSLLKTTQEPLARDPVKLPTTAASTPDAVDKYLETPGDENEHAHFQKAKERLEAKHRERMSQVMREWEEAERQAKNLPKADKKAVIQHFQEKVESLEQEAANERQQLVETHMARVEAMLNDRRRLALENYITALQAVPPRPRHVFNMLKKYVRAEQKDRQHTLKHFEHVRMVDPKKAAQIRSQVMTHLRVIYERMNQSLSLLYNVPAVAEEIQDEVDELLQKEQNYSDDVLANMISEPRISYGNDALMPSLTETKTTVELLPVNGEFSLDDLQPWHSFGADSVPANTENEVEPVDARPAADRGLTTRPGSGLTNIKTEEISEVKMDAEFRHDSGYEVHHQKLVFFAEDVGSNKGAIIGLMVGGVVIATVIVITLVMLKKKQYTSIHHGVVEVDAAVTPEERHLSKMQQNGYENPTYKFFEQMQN
Sequence of Acetylcholinesterase (P22303 whole entry): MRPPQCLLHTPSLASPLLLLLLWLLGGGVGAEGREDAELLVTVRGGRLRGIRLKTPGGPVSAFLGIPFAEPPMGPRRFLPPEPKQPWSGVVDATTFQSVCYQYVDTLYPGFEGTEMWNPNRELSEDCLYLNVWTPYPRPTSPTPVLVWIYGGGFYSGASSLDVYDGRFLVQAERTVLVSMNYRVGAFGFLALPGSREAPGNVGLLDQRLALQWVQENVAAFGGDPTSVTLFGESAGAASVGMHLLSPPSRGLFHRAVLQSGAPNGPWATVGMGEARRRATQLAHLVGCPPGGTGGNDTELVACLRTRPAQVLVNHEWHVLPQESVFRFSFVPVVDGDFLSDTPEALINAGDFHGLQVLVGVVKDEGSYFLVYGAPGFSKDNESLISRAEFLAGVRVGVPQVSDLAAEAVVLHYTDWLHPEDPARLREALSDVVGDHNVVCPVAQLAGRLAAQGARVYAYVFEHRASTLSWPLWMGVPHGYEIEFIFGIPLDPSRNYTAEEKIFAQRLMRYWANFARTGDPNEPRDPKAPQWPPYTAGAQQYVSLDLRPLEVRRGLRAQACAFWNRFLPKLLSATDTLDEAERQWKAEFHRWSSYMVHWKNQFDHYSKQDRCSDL

A word on the inhibition: it is how much of the control response was suppressed. On to `O=C1c2ccccc2S(=O)(=O)N1CCCN1CCC(O)CC1`, for which the outcome in series [1] was Active. Also, the inhibition in series [2] is less than 54%.

`O=C1c2ccccc2S(=O)(=O)N1CCCN1CCN(Cc2ccccc2)CC1`: the outcome in series [1] was Active. Besides, the inhibition result in series [2] is “inactive”.

In the case of `O=C(NCCCCNC(=O)c1ccc2ccccc2c1)c1ccc2ccccc2c1`, the inhibition entry in series [3] was “Active”. Further, the inhibition in [2] worked out at 99%.

As to `CCN(CC)CCN1C(=O)c2ccccc2S1(=O)=O`, in series [1], the result was Active. Moreover, the inhibition in series [2] was less than 54%.

The term IC50 denotes the point on the concentration scale where inhibition reaches its midpoint. On to `O=S(=O)(CCCN1CCC(c2ccccc2)CC1)NCCNc1cccc2ccccc12`, for which the inhibition in [3] (concentration not given here) was determined as 87%; in [6], 58%. The inhibition entry in series [4] was “Active”. The outcome in series [5] was Active. In addition, the IC50 in series [7] turned out to be 5.08 µM.

As for `O=S(=O)(CCCCl)NCCNc1cccc2ccccc12`, in series [3], the inhibition result was “Active”. The outcome in series [5] was Active.

As for `Cc1ccccc1S(N)(=O)=O`, the result in series [1] was Active. Further, the inhibition in [2] was less than 54%.

On to `Cl.O=S(=O)(CCCN(CCO)CCO)NCCNc1cccc2ccccc12`, for which the inhibition result in [3] is “Active”. Further, in [5], the outcome was Active. Besides, in series [8], the result was Active.

As to `O=S(=O)(CCCN1CCN(c2ncccn2)CC1)NCCNc1cccc2ccccc12`, the inhibition entry in series [3] was “Active”. For the same compound, the result in series [5] was Active.

With `CC(C(O)c1ccccc1)N(C)CCCS(=O)(=O)NCCNc1cccc2ccccc12.Cl` (centres undefined), in series [3], the inhibition result is “Active”. Moreover, in series [5], the result was Active. Moreover, the result in [8] was Active. Further, in series [6], the inhibition was more than 40%.

As to `NS(=O)(=O)c1ccccc1Br`, the result in [1] was Active. Moreover, in series [2], the inhibition was less than 54%.

For `O=S(=O)(CCCN1CCN(c2ccccc2)CC1)NCCNc1cccc2ccccc12`, the inhibition result in [3] is “Active”. For the same compound, the result in series [5] was Active. For the same compound, in series [6], the inhibition is more than 40%.

As for `O=S(=O)(CCCN1CCC(O)CC1)NCCNc1cccc2ccccc12`, the inhibition in series [3] (concentration not given here) came to 64%. In series [5], the outcome was Active.

`O=S(=O)(CCCN1CCC(Cc2ccccc2)CC1)NCCNc1cccc2ccccc12`: the inhibition was 60% in [3] (concentration not given here) and more than 40% in [6]. Besides, the outcome in [5] was Active.

As for `O=C1c2ccccc2S(=O)(=O)N1CCO`, in series [1], the outcome was Active. In addition, the inhibition in [2] is less than 54%.

With `O=S(=O)(CCCN1CCOCC1)NCCNc1cccc2ccccc12`, the inhibition result in series [3] is “Active”. Also, the outcome in [5] was Active.

For `O=C1NS(=O)(=O)c2ccccc21` [SACCHARIN], the result in [1] was Active. Besides, the inhibition in [2] was less than 54%; in series [6], 73%. Also, the IC50 in series [7] was found to be 3.6 µM.

As for `O=C1c2ccccc2S(=O)(=O)N1CCCN(CCO)CCO`, the outcome in [1] was Active. Moreover, the inhibition in [2] was less than 54%.

For `O=S(=O)(CCCNCCc1c[nH]c2ccccc12)NCCNc1cccc2ccccc12`, in series [3], the inhibition entry was “Active”. Moreover, in series [5], the result was Active. In addition, the inhibition in series [6] was more than 80%.

Consider `NS(=O)(=O)c1ccc([N+](=O)[O-])cc1`, for which the result in [1] was Active. Further, in [2], the inhibition is less than 54%.

As for `CCN(CC)CCCN1C(=O)c2ccccc2S1(=O)=O`, in series [1], the result was Active. For the same compound, the inhibition in series [2] is less than 54%.

`O=S(=O)(CCCN1CCN(Cc2ccccc2)CC1)NCCNc1cccc2ccccc12`: the values for the inhibition in series [3] (concentration not given here) and in series [6] were 43% and 90%, respectively. The result in [5] was Active. For the same compound, the result in [8] was Active. Besides, the IC50 in [9] was determined as 0.16 µM; in series [7], 2 µM.

With `O=C(CCC(=O)NCCNc1cccc2ccccc12)NCCNc1cccc2ccccc12`, in [3], the inhibition result was “Active”. Further, in [2], the inhibition worked out at 50%.

Regarding `COc1ccc(S(N)(=O)=O)cc1`, in [1], the outcome was Active. Moreover, in series [2], the inhibition was less than 54%.

`O=S(=O)(CCCN1CCN(c2ccccn2)CC1)NCCNc1cccc2ccccc12`: the inhibition result in series [3] is “Active”. Moreover, the outcome in series [5] was Active. In series [6], the inhibition is more than 40%.

Take `O=S(=O)(CCCNCCNc1cccc2ccccc12)NCCNc1cccc2ccccc12`: the inhibition worked out at 45% in series [10] and 99% in [6]. In addition, the result in series [5] was Active. Further, in series [7], the IC50 was 0.93 µM.

On to `CC(NCCCS(=O)(=O)NCCNc1cccc2ccccc12)c1ccccc1` (centres undefined), for which the inhibition entry in [3] is “Active”. Also, the result in series [5] was Active. The inhibition in series [6] is more than 40%.

For `Oc1ccc(/C=C/c2cc(O)cc(O)c2)cc1` [RESVERATROL], the outcome in series [8] was Active.
